Compound activity from PubChem.
Only some compounds are listed: those with a hit (about 1.5% of all), similar ones and a draw of the others.
CCR6 antagonist – CCR6 receptor antagonists, primary screen, cell-based, CHO-K1, luminescence, beta-arrestin, uHTS. C-C chemokine receptor type 6 (Homo sapiens), P51684. CHO-K1 CCR6 PathHunter beta-arrestin, CCL20-stimulated. inhibition, % at 20 µM. 340,000 compounds, 0.49% hits. AID 493098, 2011;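 active = compounds whose inhibition of the agonist-driven luminescence signal at 20 µM reaches about 50%, limit read from the data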;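 note: cells stimulated with CCL20 at 14 nM final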
APJ antagonist – antagonists of human apelin receptor APJ, primary screen, CHO-K1 cells, beta-arrestin complementation, luminescence | 330,000 compounds, 0.32% hits | P35414 | AID 2521, 2010 | inhibition, % at 20 µM;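 active = inhibition above about 40% at 20 µM, limit read from the data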;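 note: cells challenged with 10 nM apelin-13 agonist together with compound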
CXCR6 block – CXCR6 receptor inhibitors, primary screen, cell-based, beta-arrestin, luminescence, CHO-K1 PathHunter, 1536-well; AID 602244, 2012; 360,000 compounds, 0.36% hits; inhibition, % at 20 µM; C-X-C chemokine receptor type 6 (Homo sapiens), O00574; in the data active = inhibition above about 34%, passing the limit was not always enough;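 note: antagonist mode with CXCL16 agonist at 10 nM final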
Target sequence (O00574 whole entry, looked up): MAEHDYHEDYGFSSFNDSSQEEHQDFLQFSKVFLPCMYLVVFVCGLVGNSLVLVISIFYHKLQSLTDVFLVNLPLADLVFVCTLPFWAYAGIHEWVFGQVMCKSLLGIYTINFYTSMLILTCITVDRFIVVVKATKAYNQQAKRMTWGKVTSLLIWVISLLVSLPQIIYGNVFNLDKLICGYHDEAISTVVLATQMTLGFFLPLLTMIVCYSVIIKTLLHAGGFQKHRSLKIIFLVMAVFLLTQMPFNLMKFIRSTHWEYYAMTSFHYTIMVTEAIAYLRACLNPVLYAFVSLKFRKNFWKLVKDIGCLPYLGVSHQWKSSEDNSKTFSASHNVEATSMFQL
APJ ag – agonists of human apelin receptor APJ, primary screen, CHO-K1 cells, PathHunter beta-arrestin, luminescence; 330,000 compounds, 0.11% hits; AID 2520, 2010; activation, % at 20 µM; P35414; 0% DMSO wells, 100% apelin;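 active = activation more than six SD over the plate average, tested at 20 µM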
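assay system = CHO-K1 APJ beta-arrestin complementation cell line | input = cell density 1000 per well | dosing = compound 20 µM once, DMSO 1% | timing = compound 90 min 25 °C, reagent 1 h | measured by = luminescence from split beta-galactosidase complementation, Galacton Star/Emerald II substrate | read-out basis = APJ agonist activity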
EBI2 antag – EBI2 receptor antagonists, beta-arrestin recruitment, primary screen, cell-based, luminescence, 7a,25-OHC stimulation, uHTS | inhibition, % at 5 µM | G-protein coupled receptor 183 (Homo sapiens), P32249 | 360,000 compounds, 0.81% hits | 7a,25-OHC stimulated; in the data active = inhibition above about 38%;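 note: enzyme fragment complementation signal reports receptor beta-arrestin coupling in cells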
Target sequence (P32249 whole entry, looked up, the tested form may be a part): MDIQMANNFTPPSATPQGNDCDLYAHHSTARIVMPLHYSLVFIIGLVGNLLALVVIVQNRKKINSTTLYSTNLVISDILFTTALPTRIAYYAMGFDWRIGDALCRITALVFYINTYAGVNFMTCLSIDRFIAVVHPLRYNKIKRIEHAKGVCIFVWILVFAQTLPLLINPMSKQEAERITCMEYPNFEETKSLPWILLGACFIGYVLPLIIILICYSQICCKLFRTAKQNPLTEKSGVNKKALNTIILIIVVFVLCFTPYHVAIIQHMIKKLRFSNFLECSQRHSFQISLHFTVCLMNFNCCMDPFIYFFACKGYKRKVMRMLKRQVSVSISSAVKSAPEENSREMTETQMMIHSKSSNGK
Of the large screens only hits and unclear results are named; the others gave an inactive call.

Cc1ccc(OCC(=O)NNC(=S)NC(=O)C(C)(C)C)c(Br)c1	CCR6 antagonist 59
Cc1ccc(S(=O)(=O)CCc2nc3ccccc3[nH]2)cc1C	none
C=C(CN(C)C)C(=O)c1cc(C)ccc1C	CCR6 antagonist 108, CXCR6 block 96 (no result: APJ antagonist, APJ ag)
O=C1c2cccc3cccc(c23)C(=O)N1CC1CCN(CC(O)COc2ccc3ccccc3c2)CC1 (stereo not given)	EBI2 antag 57
Nc1c(Cl)cc2c(c1Oc1ccccc1)C(=O)c1ccccc1C2=O	CXCR6 block 38
Cc1cc(C)c2nc(SCC(=O)Nc3ccccc3N3CCOCC3)c(C#N)cc2c1	none
Cc1ccc(-n2c(=O)c3ccc(C(=O)NCc4ccco4)cc3n(Cc3ccccc3C#N)c2=O)cc1	APJ antagonist 85.7
CC(=O)N[C@@H](Cc1ccc(O)cc1)CN1C(N)=NC[C@@H]1CC(C)C	none
CCN(C)C1CN(Cc2cn(Cc3cc(C)cc(C)c3)nn2)S(=O)(=O)C1 (stereo not given)	none (no result: CCR6 antagonist, APJ antagonist, APJ ag)
Oc1ccc(CN2CCN(Cc3ccccc3)CC2)c2cccnc12	EBI2 antag 68
O=[N+]([O-])c1cc([N+](=O)[O-])c2cc3ccccc3nc2c1	CXCR6 block 41, EBI2 antag 70
COC1=C(N)C(=O)c2nc(C)ccc2C1=O	none (no result: APJ antagonist, APJ ag)
NC(=O)c1nc[nH]c1C(=O)Nc1cccc(NC(=O)c2cccc(C(F)(F)F)c2)c1	none
CC(=NNc1ccc2ccccc2n1)c1ccccc1O	CXCR6 block 56 (no result: CCR6 antagonist, APJ antagonist, APJ ag)
COC(=O)c1ccc(C23CC4(C2)[C@H](CN(Cc2cccnc2)[C@@H]4c2ccccc2)C3c2ccccc2)cc1 (stereo not given in full)	none
c1ccc(N=NC2=NN(c3ccccc3)CS2)cc1	CXCR6 block 42 (no result: CCR6 antagonist, APJ antagonist, APJ ag)
CC(C(=O)NCc1ccco1)n1nc(-c2ccccc2)c2cc(Cl)ccc21 (stereo not given)	none
Cc1cc2oc(=O)cc(Cn3ncc(Cl)c(Cl)c3=O)c2cc1Cl	EBI2 antag 50
O=C(/C=C/c1ccc(S(=O)(=O)N2CCOCC2)cc1)N1CCN(c2ccc(F)cc2)CC1	none
CCOc1ccc(C(=O)NC(=S)Nc2ccc(N3CCC(C)CC3)cc2)cc1[N+](=O)[O-]	CCR6 antagonist 53.0 (no result: APJ antagonist, APJ ag)
CCOC(=O)[C@]12CCC=C1N(Cc1cccc3ccccc13)C(=O)[C@H](CC(=O)N1CCSCC1)C2	none (no result: CCR6 antagonist, APJ antagonist, APJ ag)
COc1ccc(CS(=O)(=O)/C(Cl)=C(/Cl)C(=O)Nc2ccc(OC)nc2)cc1	EBI2 antag 72.0
O=C(C1=C[C@H](c2csc3ccccc23)C[C@H](OCc2ccc(CO)cc2)O1)N1CCN(Cc2ccc3c(c2)OCO3)CC1	EBI2 antag 51
O=C1/C(=C\c2ccccc2)CCC/C1=C/c1ccccc1	none (no result: APJ antagonist, APJ ag)
CCOc1cc(/C=C2\COc3ccccc3C2=O)cc(Br)c1OCC(=O)N(C)C	none
Cc1ccc(N2C(=O)C3C4C=CC(CC4)C3C2=O)cc1[N+](=O)[O-] (stereo not given)	none
O=C1C=CC(=O)N1c1ccc(OC(F)F)cc1	CXCR6 block 103.3 (no result: CCR6 antagonist, APJ antagonist, APJ ag)
Cc1oc2c(c1C(=O)c1ccccc1)C(=O)C(=O)c1ccccc1-2	CCR6 antagonist 71
CCOC(=O)c1ccc(N=Cc2nc(-c3ccccc3)oc2OC(C)=O)cc1	CCR6 antagonist 50
Cc1ccc(NC(=O)CN(Cc2ccco2)Cc2ccccc2O)cc1C	none
CCOC(=O)c1ccc(N=c2sc(C(=O)OC)cc(=O)n2Cc2ccco2)cc1	EBI2 antag 58.2
CC(=O)c1cccc(NC(=O)c2ccc(OC3CSC3)cc2)c1	none
C=C1C(=O)C23C(O)C1CCC2C12COC3(O)C(O)C1C(C)(C)CCC2O (stereo not given)	none (no result: CCR6 antagonist, APJ antagonist, APJ ag)
COc1ccc(-n2nc3c(N4CCC(C(=O)NCc5ccccc5C)CC4)nnc(C)c3c2C)cc1	CCR6 antagonist 51.5
CCN1C(=O)/C(=C/C=C2/Sc3ccc4ccccc4c3N2CCO)SC1=S	CCR6 antagonist 51
Cc1ccc(OCCCN2C(=O)C(=O)c3cccc(C)c32)cc1	CCR6 antagonist 57.4
Cc1csc(-c2ccc3cc(Cl)cc(Cl)c3n2)n1	none (no result: CCR6 antagonist, APJ antagonist, APJ ag)
CCN(CC)c1ccc(/C=C(/C#N)c2nc3ccc(C)cc3[nH]2)c(OC(C)C)c1	CCR6 antagonist 52
COc1cccc(NC(=O)CN(C)C(=O)CC(NC(=O)c2ccccc2Cl)c2ccccc2)c1 (stereo not given)	none
CCC(=O)N1CCN(c2nnc(-c3ccccc3)c3ccccc23)CC1	none
COc1ccccc1NC(=O)c1cnc(SC)nc1	none
CCc1ccc(C(=O)COC(=O)CNC(=O)c2ccc(Br)o2)cc1	none
COc1cc(C2Nc3ccc4ncccc4c3C3=C2C(=O)CCC3)cc(OC)c1OC (stereo not given)	none
O=C1CC(C(=O)Nc2ccc(Cl)cc2[N+](=O)[O-])C2(CCCCC2)O1 (stereo not given)	CCR6 antagonist 57
COc1cc(/C=C2\SC(=S)N(NC(=O)c3ccncc3)C2=O)ccc1O	CCR6 antagonist 53
O=C(NCCc1ccccc1)C1CCN(S(=O)(=O)N2CCCCCC2)CC1	none
O=C1C=C(c2c(O)ccc3ccccc23)c2ccccc2C1=O	CXCR6 block 46.1 (no result: APJ antagonist, APJ ag)
Cc1noc(C)c1S(=O)(=O)Nc1ccc2c(c1)C(=O)N([C@H](C)CO)C[C@H](C)[C@@H](CN(C)C(=O)CCCN(C)C)OCCCC[C@@H](C)O2	none (no result: CCR6 antagonist, APJ antagonist, APJ ag)
Cc1cccc(Cn2c(=O)n(Cc3ccco3)c(=O)c3ccccc32)c1	EBI2 antag 61
CCOC(=O)C(=Cc1ccc(OCc2ccc([N+](=O)[O-])cc2)c(OC)c1)C(=O)OCC	EBI2 antag 54
CCN(CC)S(=O)(=O)c1ccc(N=Nc2cc(C)cc(Br)c2O)cc1	CCR6 antagonist 58, CXCR6 block 42
CC(=O)NC(=S)Nc1cccc2c(C)cc(C)nc12	none
O=C1CC(c2ccccc2)=C(c2ccccc2)C1c1ccccc1 (stereo not given)	none (no result: APJ antagonist, APJ ag)
CCC(CC)C(=O)Nc1nnc(SCC(=O)NC2CC2)s1	none
CCOC(=O)C[C@@H]1OC[C@H](CO)N1S(=O)(=O)c1ccc(C)cc1	none (no result: CCR6 antagonist, APJ antagonist, CXCR6 block, APJ ag)
SC(COCc1ccccc1)CN1CCN(Cc2ccc3c(c2)OCO3)CC1 (stereo not given)	CCR6 antagonist 63.5
Cc1c(N/N=C(\C#N)C(=O)c2ccc(Cl)cc2)c(=O)n(-c2ccccc2)n1C	CCR6 antagonist 81, CXCR6 block 77 (no result: APJ antagonist, APJ ag)
CN(C)C(=O)c1ccc(N=Nc2c(O)c3ccccc3[nH]c2=O)cc1	none (no result: APJ antagonist, APJ ag)
CCCCCCNC(=O)c1cn(CC)c2cc(N3CCN(C)CC3)c(F)cc2c1=O	EBI2 antag 45
CCOC(=O)/C(=C/c1ccc(N2CCC(c3ccccc3)=N2)cc1)C(C)=O	EBI2 antag 49 (no result: APJ antagonist, APJ ag)
CC(C)C1C(=O)N(Cc2cn(CCC3OCCO3)nn2)CCS(=O)(=O)N1Cc1ccc(-c2ccccc2Cl)cc1 (stereo not given)	none (no result: CCR6 antagonist, APJ antagonist, APJ ag)
Cc1ccc(Cl)cc1NC1=C/C(=N\S(=O)(=O)c2cccs2)c2ccccc2C1=O	CCR6 antagonist 59
